According to ChEMBL document CHEMBL1124072, “1,2,4-Trioxanes as potential antimalarial agents” (J Med Chem, 1988):
Converted amounts (≈) assume the structure as drawn.

Each compound was assayed on Plasmodium falciparum (assay: In vitro EC50 against chloroquine susceptible Plasmodium falciparum by [3H]hypoxanthine incorporation).
Format: functional, organism-based
Outline: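 Chloroquine-susceptible P. falciparum cultured in vitro and tested by the Desjardins method. Inhibition of parasite [3H]hypoxanthine uptake is the read-out. The value is the concentration (ng/mL) giving 50% inhibition of uptake.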

Row | SMILES | IC50 [µg/mL]
1 | CC(C[C@@]12C=C[C@]3(OO1)C(C)(C)CCC[C@@]3(C)O2)OC(=O)c1ccccc1 (stereo partly specified) | 0.733 (≈ 1.97 µM)
2 | COC(=O)C[C@@]12C=C[C@]3(OO1)C(C)(C)CCC[C@@]3(C)O2 | 0.096 (≈ 0.34 µM)
3 | COC(=O)C[C@@]12CC[C@]3(OO1)C(C)(C)CCC[C@@]3(C)O2 | 0.083 (≈ 0.292 µM)
4 | CC(C[C@@]12CC[C@]3(OO1)C(C)(C)CCC[C@@]3(C)O2)OC(=O)c1ccccc1 (stereo partly specified) | 0.0239 (≈ 0.0638 µM)
5 | CC1(C)CCC[C@@]2(C)O[C@]3(C)CC[C@]12OO3 | 1.35 (≈ 5.97 µM)
6 | C[C@H](C[C@@]12C=C[C@]3(OO1)C(C)(C)CCC[C@@]3(C)O2)OC(=O)c1ccccc1 | 0.789 (≈ 2.12 µM)
7 | C[C@@H](O)C[C@@]12CC[C@]3(OO1)C(C)(C)CCC[C@@]3(C)O2 | 0.389 (≈ 1.44 µM)
8 | CC1(C)CCC[C@@]2(C)O[C@]3(C)C=C[C@]12OO3 | > 1.2
9 | C[C@@H](O)C[C@@]12C=C[C@]3(OO1)C(C)(C)CCC[C@@]3(C)O2 | 4.93 (≈ 18.4 µM)
10 | C[C@H](C[C@@]12CC[C@]3(OO1)C(C)(C)CCC[C@@]3(C)O2)OC(=O)c1ccccc1 | 1.12 (≈ 2.99 µM)
11 | C[C@@H]1CC[C@H]2[C@@H](C)C(=O)O[C@@H]3O[C@@]4(C)CC[C@@H]1[C@]32OO4 [ARTEMISININ] | 0.00113 (≈ 0.004 µM)
